This passage reports IC50 results from ChEMBL document CHEMBL3045526, “Tailoring the structure of aminobisphosphonates to target plant P5C reductase” (J Agric Food Chem, 2008).

For the experiment, the target named is T1, Pyrroline-5-carboxylate reductase (Arabidopsis thaliana, UniProt P54904).
T1 sequence (P54904 whole entry): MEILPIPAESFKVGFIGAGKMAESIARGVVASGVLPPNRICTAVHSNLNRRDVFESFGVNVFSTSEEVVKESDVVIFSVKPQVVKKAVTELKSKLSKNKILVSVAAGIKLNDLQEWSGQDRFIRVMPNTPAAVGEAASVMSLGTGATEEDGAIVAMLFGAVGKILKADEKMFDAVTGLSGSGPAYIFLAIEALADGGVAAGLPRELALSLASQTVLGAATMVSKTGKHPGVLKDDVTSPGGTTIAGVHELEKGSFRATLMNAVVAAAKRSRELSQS
Put plainly: Inhibition of Arabidopsis thaliana P5C assessed as reduction in NADH oxidation incubated at 35 degC up to 10 min. The essentials: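 P5C reductase partially purified from stationary-phase A. thaliana cultured cells. Forward reaction run in 100 mM Tris-HCl pH 8.0, 0.1 mM MgCl2, 2 mM DL-P5C, 0.25 mM NADH, with 0.15–0.20 nkat enzyme. A340 followed at 35 °C for up to 10 min against P5C-free blanks. Inhibitor final 5 µM–5 mM (pH 7.5–8.0), triplicate. IC50 by linear regression of % activity vs log concentration.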
As a reminder, the IC50 is the point on the concentration scale where inhibition reaches its midpoint. For the compound `O=P(O)(O)C(O)c1cccc(Cl)c1Cl` (racemic) [(2,3-DICHLOROPHENYL)(HYDROXY)METHYLPHOSPHONIC ACID], the IC50 was found to be 4.9 mM. On to `O=P(O)(O)C(O)c1ccc(Cl)cc1Cl` (racemic) [(2,4-DICHLOROPHENYL)(HYDROXY)METHYLPHOSPHONIC ACID], for which the half-maximal inhibitory concentration (IC50) was determined as 5.8 mM. Under `O=P(O)(O)C(O)c1c(Cl)cccc1Cl` (racemic) [(2,6-DICHLOROPHENYL)(HYDROXY)METHYLPHOSPHONIC ACID] stands 8.1 mM; under `O=P(O)(O)C(O)c1ccccc1Cl` (racemic) [(2-CHLOROPHENYL)(HYDROXY)METHYLPHOSPHONIC ACID], 7.1 mM. For `O=P(O)(O)C(O)c1ccc(Cl)c(Cl)c1` (racemic) [(3,4-DICHLOROPHENYL)(HYDROXY)METHYLPHOSPHONIC ACID] the value was 1.4 mM; for `O=P(O)(O)C(O)c1cccc(Cl)c1` (racemic) [(3-CHLOROPHENYL)(HYDROXY)METHYLPHOSPHONIC ACID], 5.1 mM; for `O=P(O)(O)C(O)c1ccc(Cl)cc1` (racemic) [(4-CHLOROPHENYL)(HYDROXY)METHYLPHOSPHONIC ACID], 45.5 mM.

Take `NC(c1cccc(Cl)c1Cl)P(=O)(O)O` (racemic) [AMINO(2,3-DICHLOROPHENYL)METHYLPHOSPHONIC ACID]: the IC50 is 4.6 mM. Under `COc1cccc(C(N)P(=O)(O)O)c1OC` (racemic) [AMINO(2,3-DIMETHOXYPHENYL)METHYLPHOSPHONIC ACID] stands 16 mM. Under `NC(c1ccc(Cl)cc1Cl)P(=O)(O)O` (racemic) [AMINO(2,4-DICHLOROPHENYL)METHYLPHOSPHONIC ACID] stands 8.2 mM; under `NC(c1ccccc1Br)P(=O)(O)O` (racemic) [AMINO(2-BROMOPHENYL)METHYLPHOSPHONIC ACID], 63 mM.

With `NC(c1ccccc1Cl)P(=O)(O)O` (racemic) [AMINO(2-CHLOROPHENYL)METHYLPHOSPHONIC ACID], the IC50 is 10.6 mM.

For `NC(c1ccccc1F)P(=O)(O)O` (racemic) [AMINO(2-FLUOROPHENYL)METHYLPHOSPHONIC ACID], the concentration for half-maximal inhibition (IC50) amounted to 6.6 mM. Under `NC(c1cccc(Cl)c1)P(=O)(O)O` (racemic) [AMINO(3-CHLOROPHENYL)METHYLPHOSPHONIC ACID] stands 35.6 mM; under `O=P(O)(O)C(Nc1cccc(Cl)c1Cl)P(=O)(O)O` [2,3-DICHLOROPHENYLAMINOMETHYLENEBISPHOSPHONIC ACID], 0.102 mM; under `O=P(O)(O)C(Nc1ccc(Cl)cc1Cl)P(=O)(O)O` [2,4-DICHLOROPHENYLAMINOMETHYLENEBISPHOSPHONIC ACID], 0.5 mM. Under `O=P(O)(O)C(Nc1cc(Cl)ccc1Cl)P(=O)(O)O` [2,5-DICHLOROPHENYLAMINOMETHYLENEBISPHOSPHONIC ACID] stands 0.73 mM. For the compound `O=P(O)(O)C(Nc1c(Cl)cccc1Cl)P(=O)(O)O` [2,6-DICHLOROPHENYLAMINOMETHYLENEBISPHOSPHONIC ACID], the IC50 stood at 0.112 mM. For `O=P(O)(O)C(Nc1ccc(Cl)c(Cl)c1)P(=O)(O)O` [3,4-DICHLOROPHENYLAMINOMETHYLENEBISPHOSPHONIC ACID] the value was 0.268 mM; for `O=P(O)(O)C(Nc1cc(Cl)cc(Cl)c1)P(=O)(O)O` [(3,5-DICHLOROPHENYLAMINO)METHYLENEDIPHOSPHONIC ACID], 0.077 mM; for `O=P(O)(O)C(Nc1ccc(Cl)cc1)P(=O)(O)O` [(4-CHLOROPHENYLAMINO)METHYLENEDIPHOSPHONIC ACID], 0.86 mM.
